Several values for one entry are separate records, joined by “and”; a condition that tells them apart may be missing. Identical values can stand only once.
Test system: U2OS
Assay: Multiplex assay against U2OS
Format: toxicity, cell-based
Details: human, 1 µM, compound concentration 1 uM
Outline: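 Phenotypes for tubulin, mitochondrial mass and membrane permeability are expressed as per cents of healthy-nucleus cells. Cells were stained live at seeding with Hoechst33342, BioTracker Green Microtubule Cytoskeleton Dye, MitoTracker Red and Annexin V Alexa Fluor 680, then imaged after compound addition on a CQ1 microscope at 37°C and 5% CO2. Machine-learning gating in CellPathfinder separated Hoechst high-intensity objects from normal cells, divided normal cells by nuclear state (healthy, pyknosed, fragmented) and divided pyknosed cells into mitotic or apoptotic.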

Question: For `CC(C)C(=O)Nc1n[nH]c2cc(-c3cccc(NS(=O)(=O)C4CC4)c3)ccc12`, which “Population Apoptotic (%)” value (12 h, replicate 1) is on record?
Answer: 33% and 20%

Question: And the “Population Fragmented Nuclei (%)” value (12 h, replicate 1)?
Answer: 8% and 3%

Question: And the “Population Healthy Nuclei (%)” value (12 h, replicate 1)?
Answer: 88% and 86%

Question: What about the “Population Membrane Permeable-Phenotype (%)” value (12 h, replicate 1) of the same compound?
Answer: 18% and 12%

Question: And the “Population Mitochondria Different-Phenotype (%)” value (12 h, replicate 1)?
Answer: 22% and 20%

Question: What about the “Population Mitotic Cells (%)” value (12 h, replicate 1) of the same compound?
Answer: 66% and 80%

Question: And the “Population Normal (%)” value (12 h, replicate 1)?
Answer: 98% and 95%

Question: What about the “Population Pyknosed Nuclei (%)” value (12 h, replicate 1) of the same compound?
Answer: 3% and 9%

Question: What about the “Population Tubulin-Different-Phenotype (%)” value (12 h, replicate 1) of the same compound?
Answer: 21% and 32%

Question: What about the “Total Cell Count” value (12 h, replicate 1) of the same compound?
Answer: 108 and 215

Question: What about the “Population Apoptotic (%)” value (12 h, replicate 2) of the same compound?
Answer: 25% and 16%

Question: What about the “Population Fragmented Nuclei (%)” value (12 h, replicate 2) of the same compound?
Answer: 11%

Question: What about the “Population Healthy Nuclei (%)” value (12 h, replicate 2) of the same compound?
Answer: 82% and 92%

Question: What about the “Population Hoechst High Intensity Objects (%)” value (12 h, replicate 2) of the same compound?
Answer: 12% and 6%

Question: And the “Population Membrane Permeable-Phenotype (%)” value (12 h, replicate 2)?
Answer: 21% and 10%

Question: What about the “Population Mitochondria Different-Phenotype (%)” value (12 h, replicate 2) of the same compound?
Answer: 42% and 28%

Question: And the “Population Mitotic Cells (%)” value (12 h, replicate 2)?
Answer: 75% and 83%

Question: And the “Population Normal (%)” value (12 h, replicate 2)?
Answer: 87% and 94%

Question: What about the “Population Pyknosed Nuclei (%)” value (12 h, replicate 2) of the same compound?
Answer: 5% and 4%

Question: What about the “Population Tubulin-Different-Phenotype (%)” value (12 h, replicate 2) of the same compound?
Answer: 26% and 18%

Question: What about the “Total Cell Count” value (12 h, replicate 2) of the same compound?
Answer: 122 and 78

Question: And the “Population Apoptotic (%)” value (24 h, replicate 1)?
Answer: 27% and 25%

Question: What about the “Population Fragmented Nuclei (%)” value (24 h, replicate 1) of the same compound?
Answer: 5% and 2%

Question: And the “Population Healthy Nuclei (%)” value (24 h, replicate 1)?
Answer: 90% and 89%

Question: And the “Population Hoechst High Intensity Objects (%)” value (24 h, replicate 1)?
Answer: 2% and 3%

Question: What about the “Population Membrane Permeable-Phenotype (%)” value (24 h, replicate 1) of the same compound?
Answer: 12% and 10%

Question: And the “Population Mitochondria Different-Phenotype (%)” value (24 h, replicate 1)?
Answer: 17% and 24%

Question: What about the “Population Mitotic Cells (%)” value (24 h, replicate 1) of the same compound?
Answer: 72% and 75%

Question: What about the “Population Normal (%)” value (24 h, replicate 1) of the same compound?
Answer: 97% and 96%

Question: What about the “Population Pyknosed Nuclei (%)” value (24 h, replicate 1) of the same compound?
Answer: 4% and 8%

Question: And the “Population Tubulin-Different-Phenotype (%)” value (24 h, replicate 1)?
Answer: 23% and 38%

Question: And the “Total Cell Count” value (24 h, replicate 1)?
Answer: 152 and 246

Question: And the “Population Apoptotic (%)” value (24 h, replicate 2)?
Answer: 18% and 21%

Question: What about the “Population Fragmented Nuclei (%)” value (24 h, replicate 2) of the same compound?
Answer: 4% and 3%

Question: And the “Population Healthy Nuclei (%)” value (24 h, replicate 2)?
Answer: 82% and 88%

Question: What about the “Population Hoechst High Intensity Objects (%)” value (24 h, replicate 2) of the same compound?
Answer: 8% and 4%

Question: What about the “Population Mitochondria Different-Phenotype (%)” value (24 h, replicate 2) of the same compound?
Answer: 41% and 31%

Question: And the “Population Mitotic Cells (%)” value (24 h, replicate 2)?
Answer: 81% and 78%

Question: What about the “Population Normal (%)” value (24 h, replicate 2) of the same compound?
Answer: 91% and 95%

Question: And the “Population Pyknosed Nuclei (%)” value (24 h, replicate 2)?
Answer: 12% and 7%

Question: What about the “Population Tubulin-Different-Phenotype (%)” value (24 h, replicate 2) of the same compound?
Answer: 35%

Question: What about the “Total Cell Count” value (24 h, replicate 2) of the same compound?
Answer: 144 and 96
